Assay results as given in ChEMBL document CHEMBL3616437, “Thiazole compounds with activity against Cryptococcus gattii and Cryptococcus neoformans in vitro” (Eur J Med Chem, 2015).
Calls of active or inactive are those of the source. The rule behind the calls is not given here.

Columns and labels:
[1] = test system: Cryptococcus neoformans; test: Antifungal activity against Cryptococcus neoformans 28JF assessed as reduction in cell viability at 1.9 uM after 6 to 72 hrs by MTT assay; type: functional
[2] = test system: Cryptococcus neoformans; test: Antifungal activity against Cryptococcus neoformans LMM820 assessed as reduction in cell viability at 1.9 uM after 6 to 72 hrs by MTT assay; type: functional
[3] = test system: Cryptococcus neoformans; test: Antifungal activity against Cryptococcus neoformans ATCC 24067 assessed as reduction in cell viability at 1.9 uM after 6 to 72 hrs by MTT assay; type: functional
[4] = test system: Cryptococcus neoformans; test: Antifungal activity against Cryptococcus neoformans ATCC 28957 assessed as reduction in cell viability at 1.9 uM after 6 to 72 hrs by MTT assay; type: functional
[5] = test system: Cryptococcus neoformans; test: Antifungal activity against Cryptococcus neoformans WP assessed as reduction in cell viability at 1.9 uM after 6 to 72 hrs by MTT assay; type: functional
[6] = test system: Cryptococcus neoformans; test: Antifungal activity against Cryptococcus neoformans ATCC 62066 assessed as reduction in cell viability at 1.9 uM after 6 to 72 hrs by MTT assay; type: functional
[7] = test system: Cryptococcus gattii species complex; test: Antifungal activity against Cryptococcus gattii ICB181 assessed as reduction in cell viability at 0.12 uM after 6 to 72 hrs by MTT assay; type: functional, Cryptococcus bacillisporus
[8] = test system: Cryptococcus bacillisporus; test: Antifungal activity against Cryptococcus gattii ATCC 32608 assessed as reduction in cell viability after at 0.12 uM 6 to 72 hrs by MTT assay; type: functional
[9] = test system: Cryptococcus gattii species complex; test: Post-antifungal activity against Cryptococcus gattii L27/01 assessed as organism required time to achieve cell population of 10^4 cells/ml at 0.11 uM treated for 1 hr by MTT assay; type: functional, Cryptococcus bacillisporus
[10] = test system: Cryptococcus neoformans; test: Post-antifungal activity against Cryptococcus neoformans CN31 assessed as organism required time to achieve cell population of 10^4 cells/ml at 0.05 uM treated for 1 hr by MTT assay; type: functional
[11] = test system: Cryptococcus gattii species complex; test: Antifungal activity against Cryptococcus gattii 23/10993 assessed as reduction in cell viability at 0.12 uM after 6 to 72 hrs by MTT assay; type: functional, Cryptococcus bacillisporus
[12] = test system: Cryptococcus neoformans; test: Antifungal activity against Cryptococcus neoformans ATCC 28957 assessed as reduction in cell viability at 0.12 uM after 6 to 72 hrs by MTT assay; type: functional
[13] = test system: Cryptococcus gattii species complex; test: Antifungal activity against Cryptococcus gattii 135L/03 assessed as reduction in cell viability at 0.12 uM after 6 to 72 hrs by MTT assay; type: functional, Cryptococcus bacillisporus
[14] = test system: Cryptococcus gattii species complex; test: Antifungal activity against Cryptococcus gattii 196L/03 assessed as reduction in ergosterol content at MIC after 24 hrs by spectrophotometric analysis in presence of amphotericin B; type: functional, organism-based; conditions: Cryptococcus bacillisporus
How it was run: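 Pellet washed and weighed, then saponified in 25% ethanolic KOH at 85°C for 1 h. Extracted with water and n-heptane, read at 282 and 230 nm. Ergosterol taken from a standard curve and expressed as % of growth control.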

[15] = test system: Cryptococcus neoformans; test: Antifungal activity against Cryptococcus neoformans CN31 assessed as reduction in cell viability at 0.9 uM after 6 to 72 hrs by MTT assay; type: functional
[16] = test system: Cryptococcus neoformans; test: Antifungal activity against Cryptococcus neoformans 5396 assessed as reduction in cell viability at 0.9 uM after 6 to 72 hrs by MTT assay; type: functional
[17] = test system: Cryptococcus gattii species complex; test: Post-antifungal activity against Cryptococcus gattii L27/01 assessed as organism required time to achieve cell population of 10^4 cells/ml at 0.45 uM treated for 1 hr by MTT assay; type: functional, Cryptococcus bacillisporus
[18] = test system: Cryptococcus neoformans; test: Antifungal activity against Cryptococcus neoformans ATCC 28957 assessed as reduction in cell viability at 0.9 uM after 6 to 72 hrs by MTT assay; type: functional
[19] = test system: Cryptococcus neoformans; test: Antifungal activity against Cryptococcus neoformans 96806 assessed as reduction in cell viability at 0.9 uM after 6 to 72 hrs by MTT assay; type: functional
[20] = test system: Cryptococcus neoformans; test: Antifungal activity against Cryptococcus neoformans LMM820 assessed as reduction in cell viability at 0.9 uM after 6 to 72 hrs by MTT assay; type: functional
[21] = test system: Cryptococcus neoformans; test: Antifungal activity against Cryptococcus gattii ATCC 24065 assessed as reduction in cell viability at 26 uM after 6 to 72 hrs by MTT assay; type: functional, Cryptococcus bacillisporus
How it was run: (§1)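 Time-kill setup: colonies from two 48 h, 35°C SDA passages were suspended in saline to 70% transmittance at 530 nm. They were then diluted to 1-5 x10^3 cells/mL in RPMI with L-glutamine buffered to pH 7.0 with 0.165 M MOPS. Plates were incubated at 35°C for 0-72 h, then MTT (5.0 mg/mL) was added for 3 h. After isopropanol, absorbance was read at 490 nm. Drug-free controls were included, results were confirmed by SDA colony counts, and assays were run in triplicate.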

[22] = test system: Cryptococcus bacillisporus; test: Antifungal activity against Cryptococcus gattii ATCC 32608 assessed as reduction in cell viability at 26 uM after 6 to 72 hrs by MTT assay; type: functional; how it was run: as §1
[23] = test system: Cryptococcus gattii species complex; test: Antifungal activity against Cryptococcus gattii 196L/03 assessed as reduction in cell viability at 26 uM after 6 to 72 hrs by MTT assay; type: functional, Cryptococcus bacillisporus; how it was run: as §1
[24] = test system: Cryptococcus gattii species complex; test: Antifungal activity against Cryptococcus gattii L24/01 assessed as reduction in cell viability at 26 uM after 6 to 72 hrs by MTT assay; type: functional, Cryptococcus bacillisporus; how it was run: as §1
[25] = test system: Cryptococcus neoformans; test: Antifungal activity against Cryptococcus neoformans 5396 assessed as reduction in cell viability at 26 uM after 6 to 72 hrs by MTT assay; type: functional; how it was run: as §1
[26] = test system: Cryptococcus neoformans; test: Antifungal activity against Cryptococcus neoformans 27JF assessed as reduction in cell viability at 26 uM after 6 to 72 hrs by MTT assay; type: functional; how it was run: as §1
[27] = test system: Cryptococcus neoformans; test: Antifungal activity against Cryptococcus neoformans CN31 assessed as reduction in cell viability at 26 uM after 6 to 72 hrs by MTT assay; type: functional; how it was run: as §1
[28] = test system: Cryptococcus gattii species complex; test: Antifungal activity against Cryptococcus gattii L27/01 assessed as reduction in cell viability at 26 uM after 6 to 72 hrs by MTT assay; type: functional, Cryptococcus bacillisporus; how it was run: as §1
[29] = test system: Cryptococcus neoformans; test: Antifungal activity against Cryptococcus neoformans WP assessed as reduction in cell viability at 26 uM after 6 to 72 hrs by MTT assay; type: functional; how it was run: as §1
[30] = test system: Cryptococcus gattii species complex; test: Antifungal activity against Cryptococcus gattii 1913ER assessed as reduction in cell viability at 26 uM after 6 to 72 hrs by MTT assay; type: functional, Cryptococcus bacillisporus; how it was run: as §1
[31] = test system: Cryptococcus gattii species complex; test: Antifungal activity against Cryptococcus gattii LMM818 assessed as reduction in cell viability at 26 uM after 6 to 72 hrs by MTT assay; type: functional, Cryptococcus bacillisporus; how it was run: as §1
[32] = test system: Cryptococcus neoformans; test: Antifungal activity against Cryptococcus neoformans 96806 assessed as reduction in cell viability at 26 uM after 6 to 72 hrs by MTT assay; type: functional; how it was run: as §1

Structure (SMILES): C(=N\Nc1nc(-c2ccccc2)cs1)/C1CCCCC1
- Activity [1]: 90%
- Activity [2]: 90%
- Activity [3]: 90%
- Activity [4]: 90%
- Activity [5]: 90%
- Activity [6]: 90%

Structure (SMILES): C[C@@H]1[C@H](O)[C@@H](C)/C=C/C=C/C=C/C=C/C=C/C=C/C=C/[C@H](O[C@@H]2O[C@H](C)[C@@H](O)[C@H](N)[C@@H]2O)C[C@@H]2O[C@](O)(C[C@@H](O)C[C@@H](O)[C@H](O)CC[C@@H](O)C[C@@H](O)CC(=O)O[C@H]1C)C[C@H](O)[C@H]2C(=O)O [AMPHOTERICIN B]
- Activity [7]: 90%
- Activity [8]: 90%
- Time [9]: 2.65 h
- Time [10]: 2.75 h
- Activity [11]: 90%
- Activity [12]: 90%
- Activity [13]: 90%

Structure (SMILES): COc1ccc(-c2csc(N/N=C(\C)CCO)n2)cc1
- Activity [14]: inactive
- Activity [15]: 90%
- Activity [16]: 90%
- Time [17]: 1.7 h
- Activity [18]: 90%
- Activity [19]: 90%
- Activity [20]: 90%

Structure (SMILES): OC(Cn1cncn1)(Cn1cncn1)c1ccc(F)cc1F [FLUCONAZOLE]
- Activity [21]: 80%
- Activity [22]: 80%
- Activity [23]: 80%
- Activity [24]: 80%
- Activity [25]: 80%
- Activity [26]: 80%
- Activity [27]: 80%
- Activity [28]: 80%
- Activity [29]: 80%
- Activity [30]: 80%
- Activity [31]: 80%
- Activity [32]: 80%
